According to ChEMBL document CHEMBL3352195, “14,15-Epoxyeicosa-5,8,11-trienoic Acid (14,15-EET) surrogates: carboxylate modifications” (J Med Chem, 2014):

Tests used:
[1] = Vasorelaxant activity in bovine coronary artery assessed as reduction of U46619-induced contraction; format: functional, tissue-based, Bos taurus
Method in brief: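 Bovine coronary artery rings, precontracted, exposed to compound to obtain a concentration–response for relaxation. The value is the EC50 for vasorelaxation. Bioassay determinations n = 3−5.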

[2] = Vasorelaxant activity in bovine coronary artery assessed as reduction of U46619-induced contraction at 10 uM; format: functional, Bos taurus; parameters: scale not given: the % may be the effect or the level left
Method in brief: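 Precontracted bovine coronary artery rings were exposed to test agent at 10 μM. Relaxation is expressed as a percentage relative to a 14,15-EET control run in the same preparation. Bioassay determinations n = 3−5.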

[3] = target: T1, Bifunctional epoxide hydrolase 2 (Homo sapiens, UniProt P34913); assay: Inhibition of recombinant human sEH using CMNPC substrate by fluoresecent-based assay
T1 sequence (P34913 whole entry): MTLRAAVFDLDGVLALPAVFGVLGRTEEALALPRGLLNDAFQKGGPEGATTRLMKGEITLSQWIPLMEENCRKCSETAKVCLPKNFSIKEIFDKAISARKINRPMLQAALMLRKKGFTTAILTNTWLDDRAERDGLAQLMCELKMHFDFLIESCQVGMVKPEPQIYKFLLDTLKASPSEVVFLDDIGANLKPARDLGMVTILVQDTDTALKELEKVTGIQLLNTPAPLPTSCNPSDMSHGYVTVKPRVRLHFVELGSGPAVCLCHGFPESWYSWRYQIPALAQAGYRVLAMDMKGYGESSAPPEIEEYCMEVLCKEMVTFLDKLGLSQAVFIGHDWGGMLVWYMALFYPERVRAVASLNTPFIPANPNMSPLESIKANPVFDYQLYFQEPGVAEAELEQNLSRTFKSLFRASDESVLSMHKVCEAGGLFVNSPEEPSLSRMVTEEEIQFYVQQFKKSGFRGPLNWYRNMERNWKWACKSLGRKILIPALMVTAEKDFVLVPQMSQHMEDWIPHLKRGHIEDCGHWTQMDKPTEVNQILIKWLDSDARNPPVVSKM

Row | SMILES | EC50 [1] [nM] | IC50 [3] [nM] | Activity [2] [%]
1 | CCCCCNC(=O)NCCCC/C=C\CCCCCCc1noc(=S)[nH]1 | 3300 | – | 93
2 | CCCCCNC(=O)NCCCC/C=C\CCCCCS(=O)(=O)c1ccccc1O | 5000 | – | –
3 | CCCCCCC(=O)N(CCCC/C=C\CCCCCCc1nnn[nH]1)C(C)C | 1000 | > 500 | 74
4 | CCCCCNC(=O)NCCCC/C=C\CCOc1cccc2sc(NC(C)=O)nc12 | 3300 | – | –
5 | CCCCCNC(=O)NCCCC/C=C\CCCCCCS(=O)(=O)[O-].[Na+] | 7600 | – | 63
6 | CCCCCNC(=O)NCCCC/C=C\CCCCCCP(=O)([O-])[O-].[Na+].[Na+] | > 10000 | – | 71
7 | CCCCCNC(=O)NCCCC/C=C\CCCCCCC(=O)OCCOCCOCCO | 5100 | – | 72
8 | CCCCCNC(=O)NCCCC/C=C\CCCCCS(=O)(=O)c1ncn[nH]1 | 3100 | – | –
9 | CCCCCNC(=O)NCCCC/C=C\CCCCOCC(=O)O | – | – | 49
10 | CCCCCCC(=O)N(CCCC/C=C\CCCCCCC(=O)NCC(=O)O)C(C)C | 1900 | > 500 | 95
11 | CCCCNC(=O)C(=O)NCCCC/C=C\CCCCCCc1noc(=S)[nH]1 | 360 | > 500 | 116
12 | CCCCCNC(=O)NCCCC/C=C\CCCCCSc1ccccc1O | > 10000 | – | –
13 | CCCCCNC(=O)NCCCC/C=C\CCCCCSc1nnn[nH]1 | 3700 | – | –
14 | CCCCCNC(=O)NCCCC/C=C\CCCCC[S+]([O-])c1ncn[nH]1 (stereo not drawn) | 3500 | – | –
15 | CCCCCC1OC1C/C=C\C/C=C\C/C=C\CCCC(=O)O (stereo not drawn) | 2200 | – | 85
16 | CCCCCNC(=O)NCCCC/C=C\CCCCCCc1nnn[nH]1 | 180 | – | 119
17 | CCCCCNC(=O)NCCCC/C=C\CCCCCCC(=O)NS(C)(=O)=O | 6700 | – | 61
18 | CCCCCN(C)C(=O)N(C)CCCC/C=C\CCCCCCC(=O)NCC(=O)O | 2750 | > 500 | 92
19 | CCCCCNC(=O)NCCCC/C=C\CCCCCC1SC(=O)NC1=O (stereo not drawn) | > 10000 | – | –
20 | CCCCCCC(=O)N(CCCCCOc1cccc2sc(NC(C)=O)nc12)C(C)C | – | > 500 | 96
21 | CCCCNC(=O)C(=O)NCCCCCOc1cccc2sc(NC(C)=O)nc12 | 2400 | > 500 | 96
22 | CCCCNC(=O)C(=O)NCCCC/C=C\CCCCCCc1nnn[nH]1 | 1700 | > 500 | 96
23 | CCCCCNC(=O)NCCCC/C=C\CCCCCCCc1nnn[nH]1 | 1100 | – | 110

The next lines start with results.

Row | EC50 [1] [nM] | IC50 [3] [nM] | SMILES | Activity [2] [%]
24 | 340 | – | CCCCCNC(=O)NCCCC/C=C\CCCCCCC1=NOS(=O)N1 (stereo not drawn) | 109
25 | 2400 | – | CCCCCNC(=O)NCCCC/C=C\CCCCCCc1nsc(=O)[nH]1 | 54
26 | 3400 | – | CCCCCNC(=O)NCCCC/C=C\CCCCCNS(=O)(=O)c1ccccc1 | –
27 | 2900 | > 500 | CCCCCCC(=O)N(CCCC/C=C\CCCCCCC(=O)OCCOCCOCCO)C(C)C | 86
28 | 9800 | – | CCCCCNC(=O)NCCCC/C=C\CCCCCSc1ncn[nH]1 | –
29 | 6000 | – | CCCCCNC(=O)NCCCC/C=C\CCCCCCC(=O)NS(=O)(=O)c1ccccc1 | 73
30 | 1100 | – | CCCCCNC(=O)NCCCC/C=C\CCCCCCc1noc(=O)[nH]1 | 89
31 | 900 | > 500 | CCCCCNC(=O)NCCCCCOc1cccc2sc(NC(C)=O)nc12 | 73
32 | 320 | > 500 | CCCCCCC(=O)N(CCCC/C=C\CCCCCCC1=NOS(=O)N1)C(C)C (stereo not drawn) | 109
33 | 1600 | – | CCCCCNC(=O)NCCCC/C=C\CCCCCCC(=O)N[C@@H](CC(=O)[O-])C(=O)[O-].[Na+].[Na+] | 91
34 | 1500 | > 500 | CCCCNC(=O)C(=O)NCCCC/C=C\CCCCCCC(=O)OCCOCCOCCO | 104
